The values below come from ChEMBL document CHEMBL1156237, “Antiviral activity of benzimidazole derivatives. II. Antiviral activity of 2-phenylbenzimidazole derivatives” (Bioorg Med Chem, 2010).

Molecules are shown by their SMILES. Activity calls are given as the source filed them. Unless noted, the calls are words filed in the database; no cut-off is given here. Where only a bound is given, the exact number is not on record here.

For series [1], the system named is Human immunodeficiency virus 1. The series is described as follows: Antiviral activity against HIV1 3B infected in human MT4 cells assessed as protection from virus-induced cytopathogenicity after 4 days by MTT method. The format is functional, organism-based. The gist of the method: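 MT-4 cells, 1 × 10^4/well in RPMI with or without serial compound dilutions, infected with HIV-1 IIIB, 100 CCID50 (m.o.i. 0.01). Protection from virus-induced cytopathogenicity read by MTT.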

Series [2] can be described thus: Cytotoxicity against BHK cells after 48 to 96 hrs by MTT assay. The series is classed as cell-based, Mesocricetus auratus. The following applies: hamster. In outline:
(§1)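 Cell seeding: MDBK at 6 × 10^5 cells/mL in MEM-E with 10% horse serum and 1 mM Na pyruvate; BHK at 1 × 10^6 cells/mL in MEM-E with 10% FBS. Serial compound dilutions, 37 °C, 5% CO2. Viability of mock-infected cells by MTT after 48–96 h; CC50 is the concentration reducing viability by 50%.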

The nature of series [3]: Cytotoxicity against african green monkey Vero cells. The following applies: chlorocebus sabaeus. The format is cell-based. The gist of the method: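 Vero 76 monolayers exposed to serial compound dilutions, run in parallel on the same 24-well plates as the plaque-reduction assays. CC50 is the concentration reducing viability of mock-infected cells by 50%.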
The test system of the next series is Yellow fever virus. The experiment in a line: Antiviral activity against Yellow fever virus 17D infected in BHK cells assessed as protection from virus-induced cytopathogenicity after 3 to 4 days by MTT method. The series is classed as functional, organism-based.
The next series relates to Coxsackievirus B2. The series is described as follows: Antiviral activity against Human coxsackievirus B2 Ohio-1 infected in african green monkey Vero cells after 3 days by plaque reduction assay. The series is classed as functional, organism-based, Coxsackievirus B2 (strain Ohio-1). Particulars: Enterovirus B, Vero, 72 h. The gist of the method: (§2)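 Plaque reduction assay. Vero 76 cells at 2 × 10^5/well, grown overnight to confluence in D-MEM with 10% FBS. Infected 2 h with 50–100 PFU/well, unadsorbed virus removed. Overlay of D-MEM with 1% inactivated FBS and 0.75% methylcellulose, with or without serial compound dilutions. Incubated at 37 °C for 3 days (HSV-1 KOS, CVB-2 Ohio-1) or 5 days (RSV A2). Fixed and stained with crystal violet in 50% ethanol; plaques counted; EC50 by linear regression.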

The subject of series [4] is Respiratory syncytial virus. The experiment in a line: Antiviral activity against RSV A2 infected in african green monkey Vero cells after 5 days by plaque reduction assay. The format is functional, organism-based. The gist of the method:
as §2

The next series deals with Poliovirus 1. The experiment in a line: Antiviral activity against Polio virus type1 Sabin strain Chat infected in african green monkey Vero cells after 2 days by plaque reduction assay. The series is classed as functional, organism-based, Human poliovirus 1 strain Sabin. Particulars: Enterovirus C, 48 h.
The test system of series [5] is Mammalian orthoreovirus 1. The experiment in a line: Antiviral activity against Reovirus 1 3651 infected in BHK21 cells assessed as protection from virus-induced cytopathogenicity after 3 to 4 days by MTT method. The format is functional, organism-based. Particulars: for Activity: BHK-21.
A further series relates to Vaccinia virus. The experiment in a line: Antiviral activity against Vaccinia virus Elstree-Lister infected in african green monkey Vero cells after 3 days by plaque reduction assay. The series is classed as functional, organism-based. Particulars: Orthopoxvirus vaccinia.
Series [6] relates to Bovine viral diarrhea virus 1. The series is described as follows: Antiviral activity against Bovine viral diarrhea virus NADL infected in MDBK cells assessed as protection from virus-induced cytopathogenicity after 3 to 4 days by MTT method. The format is functional, organism-based, Bovine viral diarrhea virus 1-NADL. The following applies: Bovine viral diarrhea virus isolates and strains, MDBK. The gist of the method:
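Cytopathogenicity protection assay. MDBK cells at 3 × 10^4/well, grown overnight to confluence. Infected with BVDV NADL at m.o.i. 0.01 in MEM-E with 0.5% inactivated FBS, 1 mM Na pyruvate and 1% kanamycin. Serial compound dilutions added after 1 h. After 3–4 days at 37 °C, viability read by MTT; EC50 is the concentration giving 50% protection.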

The nature of series [7]: Cytotoxicity against MDBK cells after 48 to 96 hrs by MTT assay. Particulars: cattle, MDBK cells. The series is classed as cell-based, Bos taurus. The gist of the method:
as §1

Series [8] has as its system Vesicular stomatitis virus. The experiment in a line: Antiviral activity against VSV Indiana lab infected in african green monkey Vero cells after 2 days by plaque reduction assay. The format is functional, organism-based.
In a further series the test system is Human alphaherpesvirus 1. The series is described as follows: Antiviral activity against HSV1 KOS infected in african green monkey Vero cells after 3 days by plaque reduction assay. The format is functional, organism-based. The following applies: Human alphaherpesvirus 1, KOS, 72 h. The gist of the method:
as §2

Series [9] can be described thus: Cytotoxicity against human MT4 cells after 96 hrs by MTT assay. The format is cell-based. The following applies: MT4 cells. In outline:
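Exponentially growing MT-4 cells at 1 × 10^5 cells/mL in RPMI-1640 with 10% FCS, exposed to serial compound dilutions at 37 °C, 5% CO2. Viability by MTT after 96 h; CC50 is the concentration reducing viability of mock-infected cells by 50%.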

As to `CCC(=O)Nc1ccc(-c2nc3cc(C(F)(F)F)ccc3n2C2CCCCC2)cc1`, the outcome (in series [1]; in [4]; in series [5]; with Vaccinia virus; in series [8]) was inactive. The values for the CC50 in series [2], in [3] and in [7] were 15 µM, over 100 µM and 18 µM, respectively. The half-maximal effective concentration (EC50) in the series on Yellow fever virus is over 15 µM; with Coxsackievirus B2, 7 µM; in the series with Poliovirus 1, 30 µM; in series [6], over 18 µM; in the series on Human alphaherpesvirus 1 it was over 100 µM. Further, the midpoint of cytotoxicity in series [9], the CC50 at 96 h, lay at 17 µM.
In the case of `Cn1c(-c2ccc(NC(=O)CN3CCCC3)cc2)nc2cc(C(F)(F)F)ccc21`, the outcome (in series [1]; in [4]; in series [5]; in the series with Vaccinia virus; in series [8]) was inactive. The CC50 in series [2] is 27 µM; in [3], over 100 µM; in series [7], 65 µM. Further, the EC50 was over 27 µM with Yellow fever virus; 13 µM with Coxsackievirus B2; 50 µM in the series with Poliovirus 1; 7 µM in series [6]; 51 µM in the series on Human alphaherpesvirus 1. In series [9], this compound had a cytotoxic concentration (CC50) at 96 h of 16 µM.
Consider `CCC(=O)Nc1ccc(-c2nc3cc(C(F)(F)F)ccc3n2C)cc1`, for which the result (in series [1]; in [4]; in [5]; in the series on Vaccinia virus; in series [8]) was inactive. Further, the cytotoxic concentration (CC50) in series [2], in series [3] and in [7] was over 100 µM in each case. Also, the EC50 (in the series with Yellow fever virus; in the series on Coxsackievirus B2; in the series on Poliovirus 1; in series [6]; in the series with Human alphaherpesvirus 1) was over 100 µM throughout. In addition, in [9], the CC50 at 96 h came to 8 µM.
Regarding `CC(=O)Nc1ccc(-c2nc3cc(C(F)(F)F)ccc3n2C23CC4CC(CC(C4)C2)C3)cc1`, the outcome (in series [1]; in series [4]; in [5]; in the series on Vaccinia virus; in [8]) was inactive. The CC50 is over 100 µM in [2], over 100 µM in series [3] and 82 µM in series [7]. Besides, the concentration for a half-maximal effect (EC50) is over 100 µM with Yellow fever virus; over 100 µM with Coxsackievirus B2; over 100 µM in the series on Poliovirus 1; over 82 µM in [6]; over 100 µM in the series with Human alphaherpesvirus 1. The same compound showed a CC50 at 96 h in series [9] of 28 µM.
As to `Oc1ccc(-c2nc3cc(C(F)(F)F)ccc3[nH]2)cc1`, the outcome in series [1] and in series [8] was inactive. The CC50 is over 100 µM in series [2], over 100 µM in series [3] and 51 µM in series [7]. Besides, the EC50 was 12 µM in the series with Yellow fever virus; 5 µM in the series with Coxsackievirus B2; 20 µM in series [4] (human respiratory syncytial virus, A2, Vero, 120 h); 24 µM with Poliovirus 1; 7 µM in [5] (Mammalian orthoreovirus 1, 3651, BHK-21); over 100 µM in the series with Vaccinia virus (72 h). In addition, the EC50 in series [6] was over 51 µM; in the series with Human alphaherpesvirus 1, 25 µM. For the same compound, in series [9], the 50% cytotoxic concentration (CC50) at 96 h was determined as 17 µM.
As to `Cn1c(-c2ccc(NC(=O)CN3CCSCC3)cc2)nc2cc(C(F)(F)F)ccc21`, the outcome (in series [1]; in series [4]; in series [5]; in the series with Vaccinia virus; in series [8]) was inactive. The CC50 in series [2], in series [3] and in [7] was over 100 µM in each case. In addition, the concentration giving a half-maximal response (EC50) is 46 µM in the series with Yellow fever virus; 22 µM in the series with Coxsackievirus B2; over 100 µM with Poliovirus 1; 8 µM in [6]; over 100 µM with Human alphaherpesvirus 1. The compound also had a 50% cytotoxic concentration (CC50) at 96 h in [9] of 10 µM.
`Nc1ccc(-c2nc3cc(C(F)(F)F)ccc3n2C2CCCCC2)cc1`: the result (in series [1]; in series [4]; in [5]; with Vaccinia virus; in series [8]) was inactive. Besides, the CC50 in series [2], in series [3] and in [7] was over 100 µM in each case. The EC50 (in the series with Yellow fever virus; in the series with Coxsackievirus B2; with Poliovirus 1; in series [6]; in the series with Human alphaherpesvirus 1) was over 100 µM throughout. Further, half-maximal cytotoxicity in series [9] (CC50 at 96 h) was put at 44 µM.
Regarding `CC(=O)Nc1ccc(-c2nc3cc(C(F)(F)F)ccc3n2C2CCCCC2)cc1`, the outcome (in [1]; in [4]; in series [5]; with Vaccinia virus; in series [8]) was inactive. Moreover, the CC50 was determined as 15 µM in series [2], 30 µM in [3] and 17 µM in series [7]. The concentration for a half-maximal effect (EC50) in the series with Yellow fever virus was over 15 µM; in the series on Coxsackievirus B2, 9 µM; in the series on Poliovirus 1, over 30 µM; in series [6] it was over 17 µM; in the series with Human alphaherpesvirus 1 it was over 30 µM. For the same compound, half-maximal cytotoxicity in series [9] (CC50 at 96 h) was put at 24 µM.
Regarding `O=C(CCl)Nc1ccc(-c2nc3cc(C(F)(F)F)ccc3n2C23CC4CC(CC(C4)C2)C3)cc1`, the result (in series [1]; in series [4]; in [5]; in the series with Vaccinia virus; in [8]) was inactive. Also, the CC50 was 51 µM in series [2], over 100 µM in series [3] and 18 µM in [7]. The EC50 is over 51 µM in the series with Yellow fever virus; over 100 µM with Coxsackievirus B2; over 100 µM in the series on Poliovirus 1; over 18 µM in [6]; over 100 µM in the series on Human alphaherpesvirus 1. This compound returned a CC50 at 96 h in series [9] of 0.3 µM.
As for `CCC(=O)Nc1ccc(-c2nc3cc(C(F)(F)F)ccc3n2C23CC4CC(CC(C4)C2)C3)cc1`, the result (in [1]; in series [4]; in series [5]; in the series with Vaccinia virus; in series [8]) was inactive. The CC50 in series [2], in series [3] and in series [7] was over 100 µM in each case. The EC50 (in the series with Yellow fever virus; in the series on Coxsackievirus B2; in the series with Poliovirus 1; in series [6]; in the series with Human alphaherpesvirus 1) was over 100 µM each time. The compound further registered a half-maximal cytotoxic concentration (CC50) at 96 h in series [9] of 86 µM.
As to `Cn1c(-c2ccc(NC(=O)CN3CCOCC3)cc2)nc2cc(C(F)(F)F)ccc21`, the result (in series [1]; in series [4]; in series [5]; with Vaccinia virus; in [8]) was inactive. For the same compound, the CC50 in series [2], in [3] and in [7] was over 100 µM throughout. The EC50 (with Yellow fever virus; with Coxsackievirus B2; in the series on Poliovirus 1; in series [6]; in the series on Human alphaherpesvirus 1) was over 100 µM each time. The compound also gave a cytotoxic concentration (CC50) at 96 h in series [9] of at least 100 µM.
